# Source: PubChem BioAssay (several laboratories)
# Sampled rows, rich in hits. Any-hit rate of the full collection: about 2.3%.
# PP5 primary: PP5 phosphatase inhibitors, primary screen, biochemical, fluorescence; purified PP5c, OMFP substrate fluorescence; actives 0.18% (n = 320,000); inhibition, % at 6.7 µM;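 active = inhibition above the campaign's mean inhibition across all tested compounds plus 3 SD, cut at about 9.5% in these data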;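 note: 0% = DMSO only and 100% = 100 µM cantharidin control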
# UCH37 DUB inh: inhibitors of human UCH37 deubiquitinase, primary screen, biochemical, Ub-AMC cleavage, fluorescence | Ubiquitin carboxyl-terminal hydrolase isozyme L5 (Homo sapiens), Q9Y5K5 | purified proteasome/UCH37 | inhibition, % (concentration not given with the values) | actives 0.33% (n = 330,000) | AID 588478, 2011;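 active = mean inhibition over replicate wells above about 20%, limit read from the data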;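 note: 0% = compound-free wells with enzyme and 100% = wells lacking proteasome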
#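 System: Proteasome-associated human UCH37 deubiquitinase; Input: 0.15 nM proteasome in added enzyme buffer; Also added: Ub-AMC substrate from 1 µM stock; Incubation: 30 min compound-proteasome preincubation then 25 min substrate reaction, room temperature; Detection: fluorescence, ex 355 nm, em 460 nm; Read-out: % inhibition of Ub-AMC cleavage fluorescence; Benchmarks: no-proteasome and no-compound wells.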
# PP1 inh: PP1-alpha phosphatase inhibitors, primary screen, counter-screen for PP5 inhibitor project, biochemical, fluorescence, OMFP substrate, single point. AID 2235, 2010. inhibition, % at 6.7 µM. actives 0.9% (n = 320,000). purified PP1alpha. Serine/threonine-protein phosphatase PP1-alpha catalytic subunit (Homo sapiens), P62136;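 active = inhibition above the mean inhibition of all tested compounds plus 3 SD, computed separately for each screening campaign, cut at about 15% in these data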
# UBC13 inh: UBC13 polyubiquitin chain formation inhibitors, primary screen, biochemical, TR-FRET, uHTS; inhibition, % at 20 µM; actives 0.47% (n = 330,000); AID 485273, 2010; in the data active = inhibition above about 45%, passing the limit was not always enough
# PREPL inhibitor: PREPL enzyme inhibitors, primary screen, biochemical, fluorescence polarization. AID 2751, 2010. actives 0.68% (n = 320,000). recombinant PREPL, fluorescence polarization activity-based probe. inhibition, % at 5.96 µM. Prolyl endopeptidase-like (Homo sapiens), Q4J6C6;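 note: 0% = enzyme with DMSO and 100% = wells lacking enzyme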
# Target sequence (Q4J6C6 whole entry, looked up): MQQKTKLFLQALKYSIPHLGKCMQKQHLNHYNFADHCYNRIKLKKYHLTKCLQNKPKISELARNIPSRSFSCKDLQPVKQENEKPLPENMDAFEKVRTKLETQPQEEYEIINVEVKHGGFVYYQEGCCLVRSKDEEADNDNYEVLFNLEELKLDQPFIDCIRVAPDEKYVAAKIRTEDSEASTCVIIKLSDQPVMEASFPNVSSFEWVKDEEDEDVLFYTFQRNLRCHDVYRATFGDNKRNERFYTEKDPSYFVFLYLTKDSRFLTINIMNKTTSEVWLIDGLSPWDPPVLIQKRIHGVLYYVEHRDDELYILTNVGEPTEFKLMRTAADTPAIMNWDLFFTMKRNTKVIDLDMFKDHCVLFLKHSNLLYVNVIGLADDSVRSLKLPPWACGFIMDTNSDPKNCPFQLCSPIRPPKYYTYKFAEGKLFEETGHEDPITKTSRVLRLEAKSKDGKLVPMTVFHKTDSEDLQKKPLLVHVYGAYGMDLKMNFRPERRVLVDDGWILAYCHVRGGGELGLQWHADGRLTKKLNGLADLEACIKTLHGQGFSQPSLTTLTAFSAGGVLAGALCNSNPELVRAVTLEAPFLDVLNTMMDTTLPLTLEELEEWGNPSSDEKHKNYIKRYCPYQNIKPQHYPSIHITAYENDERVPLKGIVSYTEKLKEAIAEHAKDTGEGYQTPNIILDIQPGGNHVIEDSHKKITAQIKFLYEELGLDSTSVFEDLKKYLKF
# Fh CTSL1 inh: Fasciola hepatica cathepsin L1 inhibitors, primary screen, counter-screen for PFM18AAP inhibitor project, biochemical, QFRET, fluorogenic peptide substrate | inhibition, % at 5.96 µM | recombinant F. hepatica cathepsin L1, Z-Leu-Arg-MCA fluorescence | actives 0.49% (n = 300,000);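 active = inhibition above the mean of all tested compounds plus 3 SD, set per screening campaign, cut at about 17% in these data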;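 note: 0% = plate median of test compound wells and 100% = 1 µM Z-Phe-Ala-diazomethylketone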
# PREPL inh cf: human PREPL enzyme inhibitors, confirmation, biochemical, fluorescence polarization; recombinant PREPL, fluorescence polarization activity probe; inhibition, % at 5.96 µM; actives 67% (n = 2,000); shares compounds with PREPL inhibitor;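 note: 0% = protein with DMSO and 100% = wells lacking protein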
# Starred values were filed as active, the others as inactive; i = inactive; / = no result shown. Cut-off read from the data, not from the text of the source, unless noted: active = inhibition above about 43%; inactive = the rest.
SMILES,PP5 primary,UCH37 DUB inh,PP1 inh,UBC13 inh,PREPL inhibitor,Fh CTSL1 inh,PREPL inh cf
COC(=O)C1=C(C)N(Cc2ccccc2)C(=NCCc2cccnc2)N[C@H]1c1ccccc1,0,-1,5,33,13,-5,/
CN(C)c1ccc(C(CNC(=O)c2ccccc2)c2c[nH]c3ccccc23)cc1 (stereo not drawn),5,3,2,-4,51*,4,59*
COc1ccc2cc1Oc1ccc(cc1)C[C@H]1c3cc(c(OC)cc3CCN1C)Oc1c(OC)c(OC)cc3c1[C@H](C2)N(C)CC3,3,1,0,27,61*,0,60*
Cn1c(SCC(=O)NCc2ccco2)nc2ccccc2c1=O,0,0,0,0,12,2,/
CCOC(=O)N1CCN(C2=C(NS(=O)(=O)c3ccccc3)C(=O)c3ccccc3C2=O)CC1,1,8,-5,-55,8,-3,/
O=C(COc1ccc(Cl)cc1)Nc1cc2c3c(c1)CC(=O)N3CCC2,-1,3,5,2,47*,-2,35
N#Cc1c(N)nc2c3c(sc(=N)c2c1N)NC(=O)CC3c1ccccc1 (stereo not drawn),1,-115,4,5,50*,11,40
O=[N+]([O-])c1ccc(C=NNC(=S)Nc2ccccc2)o1,/,7,/,/,/,/,/
COc1ccc(OCC(=O)NNc2c3ccccc3nc3ccccc23)cc1,2,2,0,-88,44*,13,50*
O=Cc1ccccc1OCCOc1ccc([N+](=O)[O-])cc1,1,5,6,-12,43*,4,40
CCN1C(Nc2ccccc2)=NC[C@@H]1Cc1ccccc1,0,1,2,7,5,2,/
CCOC(=O)C1=C(CS(=O)(=O)c2ccc(C)cc2)NC(=O)NC1c1cc(OC)c(OC)c(OC)c1 (stereo not drawn),2,2,-1,-11,45*,-1,40
COc1ccc(C2CC(c3cccc(C)c3)n3nc(N)nc3N2)cc1 (stereo not drawn),1,-1,-5,-2,55*,0,59*
CCOC(=O)c1[nH]c2cc(OC)c(OC)cc2c1NC(=O)CN1CCN(c2ccc(OC)cc2)C(C)C1 (stereo not drawn),5,/,-1,4,85*,7,78*
CC(=NNC(=O)C1(C)CC1(Br)Br)c1cccc(NC(=O)C(C)(C)C)c1 (stereo not drawn),/,2,/,/,/,/,/
CCCN1CCc2c(sc(NC(=S)NC(=O)c3ccccc3)c2C#N)C1,-1,6,3,-59,61*,5,26
COc1cccc(C=NNC(=O)C[n+]2ccccc2)c1OC,/,-2,/,/,/,/,/
COC(=O)c1sccc1-c1ccc(C=NOCc2c(Cl)cccc2Cl)o1,/,-213,/,/,/,/,/
N#CCC(=O)NN=Cc1ccc(OC2CSC2)cc1,/,2,/,/,/,/,/
S=c1nc[nH]c2c1[nH]c1ccc(Cl)cc12,0,4,-3,-237,0,1,/
COc1ccc(C)cc1Nc1n[n+](-c2ccccc2)c(-c2c(OC)ccc3ccccc23)s1,0,4,11,39,51*,6,40
N=c1c(C(=O)NCc2ccc(F)cc2)cc2c(=O)n3ccccc3nc2n1Cc1cccnc1,2,i,10,0,45*,3,42
O=C(C[C@H]1C/C=C\C[C@@H](Cc2ccc(F)cc2)C(=O)OC[C@H]2CCCN2C1=O)N[C@@H](CO)Cc1ccccc1,/,0,/,20,60*,/,51*
COc1ccc(CCNC(=O)c2cc3c(=O)n4cccc(C)c4nc3n(CCCN3CCOCC3)c2=N)cc1,-1,/,-7,4,53*,4,56*
Cc1ccccc1N(CC(=O)NN=Cc1ccc(N(C)C)cc1)C(=O)c1ccccc1,/,-71,/,/,/,/,/
SMILES,PP5 primary,UCH37 DUB inh,PP1 inh,UBC13 inh,PREPL inhibitor,Fh CTSL1 inh,PREPL inh cf
COC(=O)C=c1sc(=C(C#N)C(=O)NCc2ccco2)n(-c2ccc(C)cc2)c1=O,/,5,/,/,/,/,/
CC(C)(C)OC(=O)N1CCC[C@H]1C(=O)NN=Cc1ccc2nccnc2c1,/,4,/,/,/,/,/
COc1cc2c(cc1OC)C(Cc1ccc(O)c(Oc3ccc(C[C@H]4c5cc(OC)c(OC)cc5CCN4C)cc3)c1)N(C)CC2 (stereo partly drawn),/,/,/,26,45*,/,52*
OC(CN1CCN(Cc2ccc3c(c2)OCO3)CC1)c1c[nH]c2ccccc12 (stereo not drawn),/,/,/,11,/,/,/
O=C(O)c1ccc(NN=Cc2ccc(-c3ccccc3Cl)o2)cc1,/,-35,/,/,/,/,/
COC(=O)N/N=C\c1cccc(OC(=O)c2cccs2)c1,4,/,-2,5,15,-5,/
CCc1ccc(C2CC(c3ccc(Cl)cc3)n3nc(N)nc3N2)cc1 (stereo not drawn),1,5,7,0,45*,-3,49*
CN1CCN(c2ccc(NC(=O)COc3cccc4ccccc34)cc2)CC1,1,3,0,13,55*,6,57*
Cc1ccsc1C=NN1CCN(Cc2ccccc2)CC1,/,0,/,/,/,/,/
CN1CCN(c2ccc(NC(=O)COc3ccc4ccccc4c3)cc2)CC1,2,6,-3,8,52*,4,58*
N#Cc1ccc(CN2CCN(C(=O)c3ccc(S(=O)(=O)NCc4ccco4)cc3)CC2)cc1,0,/,-4,-14,50*,/,8
COc1cc([N+](=O)[O-])cc(C=NNC(=O)C(C)Nc2cccc(C)c2)c1O (stereo not drawn),/,8,/,/,/,/,/
CN(C)CCN1C(=O)C(O)=C(C(=O)c2cc3ccccc3o2)C1c1ccc(N(C)C)cc1 (stereo not drawn),3,12,-1,-12,51*,-1,54*
O=C(COc1ccccc1)NNc1c2ccccc2nc2ccccc12,3,-2,1,-71,46*,1,39
COc1cccc(C(=O)NN=c2oc3ccccc3cc2C(N)=O)c1,/,9,/,/,/,/,/
